The results in this text go back to ChEMBL document CHEMBL1130078, “Discovery of an orally active series of isoxazoline glycoprotein IIb/IIIa antagonists” (J Med Chem, 1997).

Test [1] concerns Canis familiaris. Nature of the test: Inhibition of platelet aggregation for 12 hr after oral dose of 0.3-0.4 mg/kg to dog. The test is classed as functional, Canis lupus familiaris. Put shortly: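 Dogs dosed orally at 0.1–0.4 mg/kg; ex vivo ADP (100 μM)-induced platelet aggregation followed over time up to 12 h, n = 4.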
Test [2] has as its system Rhesus monkey. In words: Inhibition of ex vivo aggregation over 12 hr after oral dose of 0.3 mg/kg to rhesus monkey. The test is classed as functional, Cercopithecidae. The settings on record: Macaca mulatta. Put shortly: (§1)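 Rhesus monkeys of either sex, 8–15 years, 6–10 kg, at least two animals/sex per dose, n = 8. Oral gavage by feeding tube of a solution in 0.9% saline (0.5 mL/kg), then water flush. Blood was drawn at various time points from the femoral or saphenous vein into citrate for ex vivo ADP (100 μM)-induced aggregation.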

For test [3], the system named is Rhesus monkey. In words: Inhibition of ex vivo aggregation in 2 hr after oral dose of 0.3 mg/kg to rhesus monkey. The test is classed as functional, Cercopithecidae. As to conditions: Macaca mulatta. The gist of the method:
as §1

In test [4] the target is T1, Integrin alpha-IIb/beta-3 (Homo sapiens, UniProt P05106+P08514). In words: In vitro inhibition of ADP-induced platelet aggregation in human platelet rich plasma (hPRP). The class given is functional, cell-free.
The target in test [5] is T1, Integrin alpha-IIb/beta-3.
For test [6], the system named is Canis familiaris. In words: Inhibition of ex vivo platelet aggregation after intravenous administration of bolus dose of 0.025 mg/kg to dog. The settings on record: Canis lupus familiaris. The class given is functional. Put shortly:
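Dogs given an iv bolus. Ex vivo ADP (100 μM)-induced platelet aggregation measured in samples taken over 5 h.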

In test [7] the target is T1, Integrin alpha-IIb/beta-3. This is another data set of the same source.

T1 sequence (P05106 27-788 limits assumed): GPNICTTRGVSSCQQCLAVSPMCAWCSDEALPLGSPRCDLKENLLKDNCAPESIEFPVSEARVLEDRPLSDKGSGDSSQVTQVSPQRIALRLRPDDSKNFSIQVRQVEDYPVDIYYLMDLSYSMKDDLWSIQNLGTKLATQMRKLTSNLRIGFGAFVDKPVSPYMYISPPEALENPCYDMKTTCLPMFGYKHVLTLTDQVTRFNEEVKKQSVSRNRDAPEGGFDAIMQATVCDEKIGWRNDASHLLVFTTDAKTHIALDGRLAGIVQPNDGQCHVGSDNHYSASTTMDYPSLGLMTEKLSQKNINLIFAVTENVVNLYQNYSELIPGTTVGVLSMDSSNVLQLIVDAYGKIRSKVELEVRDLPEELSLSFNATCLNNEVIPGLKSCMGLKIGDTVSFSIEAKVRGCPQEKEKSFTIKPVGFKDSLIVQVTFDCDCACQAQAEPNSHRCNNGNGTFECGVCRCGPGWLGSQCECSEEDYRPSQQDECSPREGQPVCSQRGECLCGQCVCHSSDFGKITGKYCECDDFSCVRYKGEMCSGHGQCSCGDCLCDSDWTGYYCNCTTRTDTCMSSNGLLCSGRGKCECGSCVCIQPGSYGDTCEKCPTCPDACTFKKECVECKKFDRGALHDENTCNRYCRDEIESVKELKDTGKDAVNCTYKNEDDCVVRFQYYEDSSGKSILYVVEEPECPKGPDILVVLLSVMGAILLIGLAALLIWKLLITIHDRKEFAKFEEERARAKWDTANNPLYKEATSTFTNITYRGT
T1 sequence (P08514 32-887 limits assumed): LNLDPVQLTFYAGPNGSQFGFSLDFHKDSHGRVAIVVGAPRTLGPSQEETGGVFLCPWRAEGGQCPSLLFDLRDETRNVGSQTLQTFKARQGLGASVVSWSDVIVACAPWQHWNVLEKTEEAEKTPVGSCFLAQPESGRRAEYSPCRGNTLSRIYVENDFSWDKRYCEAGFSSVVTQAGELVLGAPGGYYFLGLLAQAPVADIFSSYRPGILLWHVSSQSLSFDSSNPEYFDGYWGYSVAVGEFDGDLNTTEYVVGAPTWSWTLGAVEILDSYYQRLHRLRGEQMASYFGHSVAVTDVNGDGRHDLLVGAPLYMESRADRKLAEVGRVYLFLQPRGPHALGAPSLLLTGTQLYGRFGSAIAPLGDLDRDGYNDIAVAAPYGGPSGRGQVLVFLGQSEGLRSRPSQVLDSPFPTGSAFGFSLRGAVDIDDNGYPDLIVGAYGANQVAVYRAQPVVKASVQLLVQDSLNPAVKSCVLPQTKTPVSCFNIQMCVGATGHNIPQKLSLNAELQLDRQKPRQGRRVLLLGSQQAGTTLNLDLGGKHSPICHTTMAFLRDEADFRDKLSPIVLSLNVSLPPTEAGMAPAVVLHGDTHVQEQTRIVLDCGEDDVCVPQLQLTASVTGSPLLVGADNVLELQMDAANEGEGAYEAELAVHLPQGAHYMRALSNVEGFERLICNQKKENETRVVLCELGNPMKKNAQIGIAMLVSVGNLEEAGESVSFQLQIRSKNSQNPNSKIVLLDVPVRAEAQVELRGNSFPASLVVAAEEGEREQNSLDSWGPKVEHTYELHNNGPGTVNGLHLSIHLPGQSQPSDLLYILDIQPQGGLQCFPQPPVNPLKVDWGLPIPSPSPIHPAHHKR
T1 sequence (P08514 891-1039 limits assumed): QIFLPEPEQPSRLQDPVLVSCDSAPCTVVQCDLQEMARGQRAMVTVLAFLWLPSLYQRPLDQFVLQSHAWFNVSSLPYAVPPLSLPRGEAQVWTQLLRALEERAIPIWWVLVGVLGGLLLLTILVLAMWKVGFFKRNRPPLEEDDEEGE

Broadly, the Inhibition is the change of the read-out against control, counted positive when it falls. As usually defined, the inhibition in vivo is how much of the control response was suppressed. As to `CCCCOC(=O)N[C@@H](CNC(=O)CC1CC(c2ccc(C(=N)N)cc2)=NO1)C(=O)OC.Cl` (some centres not stated), the Inhibition in the test with Canis familiaris [1] is reported as >60%. In addition, the values for the inhibition in vivo at 0.3 mg/kg with Rhesus monkey [2] and in the test with Rhesus monkey [3] were 60% and 90%, respectively.
The IC50 is the midpoint of a concentration-inhibition curve. For the compound `N=C(N)c1ccc(C2=NOC(CC(=O)NCCC(=O)O)C2)cc1` (configuration not stated), the IC50 in test [4] stood at 240 nM.
On to `CCCCOC(=O)N[C@@H](CNC(=O)C[C@H]1CC(c2ccc(C(=N)N)cc2)=NO1)C(=O)O`, for which the results for the IC50 in test [5] and in test [7] were 11 nM and 0.25 nM, respectively. This compound also registered an inhibition in vivo at 0.025 mg/kg in the test with Canis familiaris [6] of 90%.
